Assay results as given in ChEMBL document CHEMBL2406929, “An optimized pyrimidinol multifunctional radical quencher” (ACS Med Chem Lett, 2013).
Active and inactive are the calls of the source. The rule behind the calls is not given here.

What was measured:
[1] = Effect on total ATP level in human Friedreich's ataxia lymphocytes at 10 uM after 48 hrs by bioluminescence assay relative to control; format: functional
Summary of the method: (§1)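 Total cellular ATP measured in CoQ10-deficient and FRDA lymphocytes grown in glucose-free medium supplemented with galactose, so that cells rely on oxidative phosphorylation. Compounds tested at 5, 10 and 25 μM for 48 h, added from DMSO (final <0.5%). ATP expressed as % of untreated control.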

[2] = species: Homo sapiens; experiment: Antioxidant activity in human Friedreich's ataxia lymphocytes assessed as inhibition of diethyl maleate-induced lipid peroxidation at 100 to 500 nM incubated overnight prior to diethyl maleate-treatment measured after 120 mins by C11-BODIPY581/591 staining-based FACS flow cytometric analysis; format: functional
Summary of the method: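 Glutathione depletion by diethyl maleate in FRDA lymphocytes. Cells stained with C11-BODIPY581/591; oxidized green fluorescence read by FACS on the FL1-H channel. Lipid peroxidation taken as the increase in geometric mean fluorescence intensity relative to the untreated control, expressed as % scavenging activity. Compounds added from DMSO (final DMSO <0.5%). Mean ± SEM, n = 3.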

[3] = Effect on total ATP level in CoQ10-deficient human GM17932 cells at 25 uM after 48 hrs by bioluminescence assay relative to control; format: functional; summary of the method: as §1
[4] = Cytoprotective activity against BSO-induced cell death in human Friedreich's ataxia fibroblasts preincubated for 12 hrs prior to BSO-treatment measured after 48 hrs by luminescence assay
[5] = species: Homo sapiens; experiment: Cytoprotective activity against diethyl maleate-induced loss of mitochondrial membrane integrity in human Friedreich's ataxia lymphocytes at 500 nM incubated overnight prior to diethyl maleate-treatment measured after 140 mins by TMRM staining-based FACS flow cytometric analysis relative to control; format: functional
Summary of the method: (§2)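 Δψm in FRDA lymphocytes after diethyl maleate treatment. Cells stained with 250 nM TMRM and analyzed by flow cytometry on the FL2-H channel, 10,000 events per sample. Result is the % of cells with intact Δψm (top-right quadrant). FCCP uncoupler used as positive control. Final DMSO <0.5%. Means ± SEM of three independent experiments run in duplicate.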

[6] = Effect on total ATP level in human Friedreich's ataxia lymphocytes at 5 uM after 48 hrs by bioluminescence assay relative to control; format: functional; summary of the method: as §1
[7] = Effect on total ATP level in CoQ10-deficient human GM17932 cells at 10 uM after 48 hrs by bioluminescence assay relative to control; format: functional; summary of the method: as §1
[8] = species: Homo sapiens; experiment: Cytoprotective activity against diethyl maleate-induced loss of mitochondrial membrane integrity in human Friedreich's ataxia lymphocytes at 100 nM incubated overnight prior to diethyl maleate-treatment measured after 140 mins by TMRM staining-based FACS flow cytometric analysis relative to control; format: functional; summary of the method: as §2
[9] = species: Homo sapiens; experiment: Cytoprotective activity against diethyl maleate-induced loss of mitochondrial membrane integrity in human Friedreich's ataxia lymphocytes at 250 nM incubated overnight prior to diethyl maleate-treatment measured after 140 mins by TMRM staining-based FACS flow cytometric analysis relative to control; format: functional; summary of the method: as §2
[10] = Effect on total ATP level in human Friedreich's ataxia lymphocytes at 25 uM after 48 hrs by bioluminescence assay relative to control; format: functional; summary of the method: as §1
[11] = Effect on total ATP level in CoQ10-deficient human GM17932 cells at 5 uM after 48 hrs by bioluminescence assay relative to control; format: functional; summary of the method: as §1
[12] = species: Homo sapiens; experiment: Decrease in total ATP level in CoQ10-deficient human GM17932 cells after 48 hrs by bioluminescence assay; format: functional; summary of the method: as §1
[13] = species: Homo sapiens; experiment: Decrease in total ATP level in human Friedreich's ataxia lymphocytes after 48 hrs by bioluminescence assay; format: functional; summary of the method: as §1
[14] = species: Homo sapiens; experiment: Decrease in mitochondrial ATP level in CoQ10-deficient human Friedreich's ataxia lymphocytes at 5 uM after 6 days by bioluminescence assay in presence of 4-nitrobenzoate; format: functional
[15] = species: Homo sapiens; experiment: Decrease in mitochondrial ATP level in CoQ10-deficient human Friedreich's ataxia lymphocytes at 5 uM after 6 days by bioluminescence assay; format: functional
[16] = species: Homo sapiens; experiment: Reversal of 4-nitrobenzoate-induced reduction in mitochondrial ATP level in CoQ10-deficient human Friedreich's ataxia lymphocytes at 5 uM after 6 days by bioluminescence assay; format: functional
[17] = species: Homo sapiens; experiment: Reversal of 4-nitrobenzoate-induced reduction in mitochondrial ATP level in CoQ10-deficient human Friedreich's ataxia lymphocytes at 10 uM after 6 days by bioluminescence assay; format: functional

Structure (SMILES)	Activity [1] [%]	inhibition [2]	Activity [3] [%]	EC50 [4] [nM]	Activity [5] [%]	Activity [6] [%]	Activity [7] [%]	Activity [8] [%]	Activity [9] [%]	Activity [10] [%]	Activity [11] [%]	Activity [12]	Activity [13]	Activity [14]	Activity [15]	Activity [16]	Activity [17]
CCCCCCCCCCCCCCc1nc(N(C)C)nc(OC)c1O	97	Active	65	22	92	109	97	77	88	55	105						
CCCCCCCCCCC1=C(C)C(=O)C(OC)=C(OC)C1=O [DECYLUBIQUINONE]	76		63	56	90	93	99	60	82	63	100	Dose-dependent effect	Dose-dependent effect				
COC1=C(OC)C(=O)C(CCCCCCCCCCO)=C(C)C1=O [IDEBENONE]	46		2	551	45	73	46	18	26	3	80	Dose-dependent effect	Dose-dependent effect	Active	Active		
COc1nc(N(C)C)nc(CCCCCCCCCCOCC23CC4CC(CC(C4)C2)C3)c1O	103	Active	64	32	90	107	97	63	82	72	105						
CCCCCCCCCCCCCCCCc1nc(N(C)C)nc(OC)c1OC(C)=O	101		96			109	109			92	116						
CCCCCCCCCCc1nc(N(C)C)nc(OC)c1O	87		58	68	88	94	83	68	80	58	96						
Cc1nc(N(C)C)nc(CCCCCCCCCCO)c1O	46		46	456	56	77	86	25	37	28	99						
CCCCCCCCCCCCCCCCCCc1nc(N(C)C)nc(OC)c1O	102	Active	96	266	73	101	98	39	55	102	98						
COc1nc(N(C)C)nc(CCCCCCCCCCO)c1O	66	Active	54	345	68	80	95	32	48	46	102					Active	inactive
CCCCCCCCCCCCCCCCc1nc(N(C)C)nc(OC)c1O	96	Active	90	25	92	108	106	81	90	80	118					Active	
